Results of several laboratories.
Each line is one published result; the experiments were not run side by side.
Target: Serine/threonine-protein kinase MARK1 (MARK1, Homo sapiens, UniProt Q9P0L2)

Structure (SMILES)	test	setting	quantity	value
CSc1cccnc1N1CCN(Cc2nc3ccccc3[nH]2)CC1	cell-free assay, competition with immobilised ligand	1 µM	remaining binding	100%
CCN(CC)CCNC(=O)c1c(C)[nH]c(/C=C2\C(=O)Nc3ccc(F)cc32)c1C	enzyme activity, inhibitor	0.3 µM	inhibition	50%
NS(=O)(=O)c1ccc(CNc2nc(Nc3cccc(NC(=O)N4CCCC4)c3)ncc2C2CC2)cc1	enzyme activity, inhibitor, radiometric	1 µM	remaining activity	94%
CNC(=O)c1cc(Oc2ccc(NC(=O)Nc3ccc(Cl)c(C(F)(F)F)c3)cc2)ccn1	enzyme activity, inhibitor	0.3 µM	inhibition	9%
O=C(NCCCNc1nc(Nc2cccc(NC(=O)N3CCCC3)c2)ncc1I)c1cccs1	enzyme activity, inhibitor, radiometric	1 µM	remaining activity	-5%
C=CC(=O)Nc1cc(Nc2nccc(Nc3cc(Cl)c(F)cc3C(C)(C)O)n2)c(OC)cc1N1CC[C@@H](N(C)C)C1	enzyme activity, inhibitor	1 µM	inhibition	4%
Cc1ccc(Nc2nccc(N(C)c3ccc4c(C)n(C)nc4c3)n2)cc1S(N)(=O)=O	enzyme activity, inhibitor	10 µM	inhibition	26%
CS(=O)(=O)CCNCc1ccc(-c2ccc3ncnc(Nc4ccc(OCc5cccc(F)c5)c(Cl)c4)c3c2)o1	cell-free assay	0.5 µM	remaining signal	149%
C[C@@]1(Cc2ccc(C#N)cc2)C(=O)N(c2cc(Cl)cc(Cl)c2)c2ncc(C(=O)NC3(c4nc(C5CCC5)no4)CC3)n21	cell-free assay, competition with immobilised ligand	1 µM	remaining binding	100%
CSc1nc(C)c(-c2ccnc(Nc3ccc(N4CCOCC4)cc3)c2)[nH]1	enzyme activity, inhibitor	10 µM	inhibition	20.1%
Cc1cc(NC(=O)c2cccc3cc(-c4cccc5[nH]nc(N)c45)ccc23)ccc1F	enzyme activity, inhibitor	0.1 µM	activity vs control	133%
O=C(Nc1cccc(Nc2ncc(Br)c(NCCc3cnc[nH]3)n2)c1)N1CCCC1	enzyme activity, inhibitor, radiometric	1 µM	remaining activity	-4%
CC1=C(C#N)C(c2ccc3c(c2)c(NC(=O)c2ccccc2C)nn3C)C(C#N)=C(C)N1	cell-free assay, competition with immobilised ligand	1 µM	remaining binding	100%
Cc1ncc([N+](=O)[O-])n1C(=NO)c1ccccc1C(F)(F)F	enzyme activity, inhibitor	10 µM	inhibition	34.2%
CCC(=O)N[C@H]1CC[C@@H](C(=O)N(C)c2ccc(-c3nc4ccccc4o3)cc2)C1	cell-free assay, competition with immobilised ligand	1 µM	remaining binding	100%
CN1CCc2cc(Nc3ncc(C4CC4)c(NCCCNC(=O)C4CCC4)n3)ccc2C1	enzyme activity, inhibitor, radiometric	1 µM	remaining activity	-1%

Structure (SMILES)	test	setting	quantity	value
CN(C)c1nccc(-c2cnn3ncccc23)n1	binding	1 µM	remaining binding	96%
O=C(NCCCNc1nc(Nc2cccc(CN3CCOCC3)c2)ncc1C1CC1)C1CCC1	enzyme activity, inhibitor, radiometric	1 µM	remaining activity	-5%
COc1cc2c(N3CCN(C(=O)Nc4ccc(OC(C)C)cc4)CC3)ncnc2cc1OCCCN1CCCCC1	cell-free assay	0.5 µM	remaining signal	89.9%
Cc1sc(C(=O)NC2COC2)cc1-n1cc(NC(=O)Nc2c(F)cccc2Cl)cn1	enzyme activity, inhibitor	10 µM	remaining activity	95.3%
Cc1nn(CC(F)(F)F)cc1Nc1ncc(C2CC2)c(NCCc2c[nH]cn2)n1	enzyme activity, inhibitor, radiometric	1 µM	remaining activity	71%
C[C@@H](c1cccc(C#N)c1)n1cc(Cl)cc(C(N)=O)c1=N	cell-free assay, competition with immobilised ligand	1 µM	remaining binding	100%
O=C1NC(=O)c2cc(Nc3ccc(F)cc3)c(Nc3ccc(F)cc3)cc21	cell-free assay	0.5 µM	remaining signal	98.9%
COc1cc2ncnc(Nc3ccc(Oc4ccccc4)cc3C)c2cc1OC	enzyme activity, inhibitor	1 µM	inhibition	8%
COc1cc2ncnc(Nc3ccc(F)c(Cl)c3)c2cc1OCCCN1CCOCC1	cell-free assay	0.5 µM	remaining signal	116%
Cc1nn(CC(F)(F)F)cc1Nc1ncc(Br)c(NCCCNC(=O)C2CCC2)n1	enzyme activity, inhibitor, radiometric	1 µM	remaining activity	8%
CCCCN(CCCC)C(=O)CN1C[C@H](c2cc(OC)c3c(c2)OCO3)[C@@H](C(=O)O)[C@@H]1CC(C)(C)CCC	cell-free assay, competition with immobilised ligand	1 µM	remaining binding	96.5%
Cc1nn(CC(F)(F)F)cc1Nc1ncc(C2CC2)c(NCc2ccc(S(N)(=O)=O)cc2)n1	enzyme activity, inhibitor, radiometric	1 µM	remaining activity	108%
CS(=O)(=O)N1CCCC(NC(=O)[C@H](CCC2CCCCC2)NC(=O)c2ccc(CNc3ncnc4c3nnn4-c3ccccc3)cc2)C1 (some centres unmarked)	cell-free assay, competition with immobilised ligand	0.1 µM	remaining binding	74%
FC(F)(F)Oc1cccc(-c2cnc3ccc(-c4ccncc4)nn23)c1	enzyme activity, inhibitor, radiometric	1 µM	activity vs control	92%
Cc1cc(C)c(-n2ccn3nc(-c4cccnc4)cc23)cc1NC(=O)c1cc(C#N)cc(S(F)(F)(F)(F)F)c1	cell-free assay, competition with immobilised ligand	0.1 µM	remaining binding	96.7%
FC(F)c1nc2ccccc2n1-c1nc(N2CCOCC2)nc(N2CCOCC2)n1	enzyme activity, inhibitor	10 µM	remaining activity	106%
